Screening data (PubChem BioAssay)
Compounds with a hit are over-represented: about 1.9% of the library has one in this group of screens.
Neddylation inh: cullin neddylation inhibition. inhibition, % at 25 µM. TR-FRET cullin neddylation, biochemical. 360,000 compounds, 0.58% hits; in the data active = inhibition above about 36%
Calb FLC: affects C. albicans growth with fluconazole; C. albicans CaCi-2 + fluconazole, Alamar Blue growth, 48 h; growth inhibition, % (no concentration beside the values); 300,000 compounds, 0.57% hits; AID 1979;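 active = growth inhibition above about 58% in most replicates, limit read from the data, passing the limit was not always enough; inconclusive = exactly half the replicates above a set limit; inactive = most replicates below a set limit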;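 also: all wells also contain fluconazole at 8 µg/ml as a sub-toxic cotreatment; 0% = median of DMSO wells and 100% = median of geldanamycin control wells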
procasp3 activ: activates human procaspase-3; AID 463141; activation, % at 8.5 µM; P42574; 330,000 compounds, 0.11% hits; recombinant procaspase-3 D3A, Ac-DEVD-pNA absorbance 405 nm;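 active = activation above the mean of all tested compounds plus 3 SD, cut at about 21% in these data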;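 also: 0% = DMSO alone and 100% = DMSO wells spiked with extra 5 µM PC-3 D3A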
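System: Procaspase-3 D3A mutant. Medium: Zinc-free 300 mM NaCl, 50 mM HEPES, 0.01% Triton X-100. Schedule: 1 h preincubation plus 2 h reaction at 25 °C. Measured by: 405 nm absorbance of p-nitroaniline, reads at 0 and 120 min. Read-out: percent activation relative to control range.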
HIF act: HIF pathway transcriptional activation | U2OS HRE-luciferase reporter, luminescence; normalized: DMSO 0%, desferrioxamine 100% | activation, % at 7.5 µM (by protocol) | 300,000 compounds, 0.32% hits | AID 1910;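 active = mean activation of at least 10% of the iron chelator positive control signal, with at least half of replicates also reaching 10%; inconclusive = mean and replicate majority disagree about reaching 10%; inactive = mean and most replicates under 10%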
proCasp7 act: counter-screen for procaspase-3 activators: activators of human procaspase-7; activation, % at 8.5 µM; P55210; 330,000 compounds, 0.093% hits; recombinant procaspase-7, Ac-DEVD-pNA absorbance 405 nm; D23A/D198A/D206A triple mutant, cannot self-cleave; scale: DMSO 0, 5 µM enzyme 100; AID 463210;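 active = percent activation above the screen-wide mean plus 3 SD, cut at about 25% in these data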
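Assay system – Uncleavable procaspase-7 mutant enzyme · Quantity – 2 µM procaspase-7 mutant as dispensed · Times – 1 h preincubation, 2 h reaction · Dosing – single nominal 8.5 µM compound dose, 0.8% DMSO final · Buffer or medium – Zinc-free 50 mM HEPES buffer, pH 7.4, with NaCl and Triton X-100 · Detection – Epi-absorbance of released pNA at 405 nm, two timepoints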
FXN GAA850 act: frataxin GAA850 promoter activation; HEK293 lucGAA850 FXN promoter luciferase reporter, 24 h; percent of 10 µM SAHA response; activation, % at 6 µM; 360,000 compounds, 0.56% hits;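 active = activation above the average of all compounds screened plus 3 SD, cutoff fixed separately per campaign, cut at about 7.5% in these data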;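 also: 0% = DMSO wells and 100% = 10 µM SAHA wells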
* = called active by the depositor; ? = inconclusive; / = not tested or not shown.

SMILES	Neddylation inh	Calb FLC	procasp3 activ	HIF act	proCasp7 act	FXN GAA850 act
COc1cccc2sc(Nc3nc(-c4ccccn4)cs3)nc12	-20	-38	-5	94*	-12	-16
CCN(CC)c1cc(C)c2cc(NC(=O)c3cccs3)ccc2n1	25	-1	-2	2	-1	0
S=c1nc[nH]c2c1cnn2Cc1ccccc1	-6	94*	/	-26	/	1
O=C(NCc1cccc(C(F)(F)F)c1)c1cc(Cl)ccc1Cl	-13	-18	-3	0	4	-1
CN(C(=O)c1ccno1)c1nnc(-c2ccccn2)s1	/	9	-1	0	0	0
COCCNC(=S)N1CCC2CC1c1cc(-c3ccc4c(c3)OCO4)ccc12 (stereo not drawn)	-4	/	/	/	/	/
O=C(O)c1ccc(-c2nc(-c3ccccc3)cs2)cc1	-27	?	12	1	1	4
COc1ccc2c(c1)c(C(=O)CN1CCc3ccccc3C1)c(C)n2C	4	-5	6	44*	-9	0
Cc1ccc(NNC(=O)c2ccno2)cc1Cl	-6	0	-10	-1	-7	-1
CC(C)(CCc1ccccn1)C(=O)CCCc1ccccn1	6	/	/	/	/	-2
COc1ccc(/C=C/C(=O)N(c2ccccn2)C2CCCCC2)cc1OC	29	83*	1	-1	8	0
CCCCOc1ccc(-c2cc(C(=O)NNC(=S)NCC)c3ccccc3n2)cc1	/	72	6	1	-7	6
Nc1cc(Cl)ccc1C(=O)OCC(=O)NCc1cccs1	56*	/	1	/	7	2
CN1C(=O)/C(=C/c2cn(CC(=O)N3CCCCC3)c3ccccc23)NC1=S	-35	112*	/	/	/	0
CCOC(=O)c1ccc(NC(=O)c2ccc(CO)c(C(=O)NC3CCN(C(=O)OCC)CC3)c2)cc1	6	104*	0	-1	1	-2
CC(=O)NC(c1cccs1)c1cc([N+](=O)[O-])c2cccnc2c1O (stereo not drawn)	-36	81*	-11	18*	-7	-1
Cc1ccc(S(=O)c2ccc([N+](=O)[O-])c3nonc23)cc1 (stereo not drawn)	-33	/	/	/	/	3
COc1cccc(/C=N/NC(=O)CSc2ccccc2C)c1O	20	68	-17	12*	-6	0
COc1ccc(-c2n[nH]c(C)c2-c2cnn(-c3ccccc3)c2)c(O)c1	15	95*	4	0	-5	0
Cc1c(Cc2ccccc2)sc(/N=C/c2ccc3ccccc3c2)c1C(N)=O	28	/	-5	/	-11	-3
O=C(O)C1CCC(Cn2c(SCc3cc(=O)n4cc(Br)ccc4n3)nc3ccsc3c2=O)CC1 (stereo not drawn)	-389	41	6	1	-7	4
Cc1ccnc(Sc2ccc([N+](=O)[O-])cc2[N+](=O)[O-])n1	-29	98*	-14	0	-6	-4
COc1ccc(S(=O)(=O)N2CCOC2CNC(=O)C(=O)NCc2ccc3c(c2)OCO3)cc1OC (stereo not drawn)	4	-2	-6	219*	-4	-2
O=C(Nc1nnc(-c2ccccc2)o1)c1cccc(N2C(=O)CCC2=O)c1	8	100*	2	1	-6	2
CCOc1ccccc1N1CCN(C(=O)CCNS(=O)(=O)c2ccccc2F)CC1	15	-2	-1	-1	3	0
SMILES	Neddylation inh	Calb FLC	procasp3 activ	HIF act	proCasp7 act	FXN GAA850 act
Nc1ccc2c(S(=O)(=O)O)cccc2c1S(=O)(=O)O	55*	/	/	/	/	-1
Cc1cccc(Cc2cnc(N3C(=N)SC(C)C3=O)s2)c1 (stereo not drawn)	-13	94*	12	0	7	1
CN(C)c1ccc(C(=O)N2CCC2(C)C(=O)O)cc1 (stereo not drawn)	4	/	/	/	/	1
CC(NC(=O)COC(=O)C1(C)CC1(Cl)Cl)c1ccccc1 (stereo not drawn)	-12	/	2	/	0	0
CCCCNC(=O)C1(C)CCN1C(=O)c1cc(OC)ccc1Br (stereo not drawn)	-7	/	/	/	/	0
Cc1cc(C)nc(N/N=C/c2cc(Br)ccc2O)n1	1	-3	-4	34*	-1	-2
